Experimental data published in ChEMBL document CHEMBL4619736, “Direct modifications of the cyclic peptide Polymyxin B leading to analogues with enhanced in vitro antibacterial activity” (Bioorg Med Chem Lett, 2020).
≈ marks a conversion by molar mass, not a printed value. Numbered stars: 1 amine (or outer) side, 2 acyl side, 3 side chain; on linkers, the order of the positions; unused ones are H or OH. Bridge positions count the residues as written; N and C are the ends. Square brackets hold non-standard residues; d marks the D form. Peptide text beside a SMILES is read from it. * marks the point of attachment. X2 = O=C([C@@H](Cc1ccc(-c2ccncc2)cc1)N[*:1])[*:2]; GABA(3R-Bn) = O=C(C[C@H](CN[*:1])Cc1ccccc1)[*:2]; X1 = CC[C@H](C)CCCCC(=O)*; Dab = NCC[C@H](N)C(=O)O; Dap = NC[C@H](N)C(=O)O

Tests used:
[1] = tested on: Acinetobacter baumannii; assay: Antibacterial activity against Acinetobacter baumannii IHMA 863866 by CLSI based broth microdilution method; assay type: functional
Procedure, shortened: (§1)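 Broth microdilution MIC per CLSI guidelines (M07-A9) in cation-adjusted Mueller-Hinton broth; panel of Gram-negative strains including clinical isolates with reduced polymyxin B susceptibility.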

[2] = tested on: Pseudomonas aeruginosa; assay: Antibacterial activity against Pseudomonas aeruginosa IHMA 517175 by CLSI based broth microdilution method; assay type: functional; procedure, shortened: as §1
[3] = tested on: Klebsiella pneumoniae; assay: Antibacterial activity against Klebsiella pneumoniae IHMA 652780 by CLSI based broth microdilution method; assay type: functional; procedure, shortened: as §1
[4] = tested on: Acinetobacter baumannii; assay: Antibacterial activity against Acinetobacter baumannii NCTC 13424 by CLSI based broth microdilution method; assay type: functional; procedure, shortened: as §1
[5] = tested on: Escherichia coli; assay: Antibacterial activity against Escherichia coli IHMA 940398 by CLSI based broth microdilution method; assay type: functional; procedure, shortened: as §1
[6] = tested on: Pseudomonas aeruginosa; assay: Antibacterial activity against Pseudomonas aeruginosa ATCC 27853 by CLSI based broth microdilution method; assay type: functional; procedure, shortened: as §1
[7] = tested on: Escherichia coli; assay: Antibacterial activity against Escherichia coli ATCC 25922 by CLSI based broth microdilution method; assay type: functional; procedure, shortened: as §1
[8] = tested on: Klebsiella pneumoniae; assay: Antibacterial activity against Klebsiella pneumoniae ATCC 4352 by CLSI based broth microdilution method; assay type: functional; procedure, shortened: as §1
[9] = Ratio of test compound IC50 to polymyxin B IC50 for cytotoxicity against human HK2 cells incubated for 24 hrs by resazurin blue dye based assay; assay type: cell-based; conditions: HK-2 cells, read-out: Ratio IC50
Procedure, shortened: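 Confluent monolayers of human proximal tubule epithelial HK-2 cells exposed to compound for 24h at 37°C, 5% CO2; top concentration 1,000 or 3,000 μg/mL, semi-log dilutions, 9 points. Viability read with resazurin blue; log-concentration dose-response fit with bottom constrained to zero gives IC50, expressed relative to polymyxin B IC50 run in the same experiment.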

| MIC [1] [mg/L] | MIC [2] [mg/L] | MIC [3] [mg/L] | MIC [4] [mg/L] | MIC [5] [mg/L] | MIC [6] [mg/L] | MIC [7] [mg/L] | MIC [8] [mg/L] | SMILES | selectivity ratio at 24 h [9] |
| --- | --- | --- | --- | --- | --- | --- | --- | --- | --- |
| 4 (≈ 3.12 µM) | 2 (≈ 1.56 µM) | 0.5 (≈ 0.39 µM) | 0.5 (≈ 0.39 µM) | 4 (≈ 3.12 µM) | 0.5 (≈ 0.39 µM) | 0.5 (≈ 0.39 µM) | 0.5 (≈ 0.39 µM) | CC[C@H](C)CCCCC(=O)N[C@@H](CCN)C(=O)N[C@H](C(=O)N[C@@H](CCN)C(=O)N[C@H]1CCNC(=O)[C@H]([C@@H](C)O)NC(=O)[C@H](CCN)NC(=O)[C@H](CCN)NC(=O)[C@H](CC(C)C)NC(=O)[C@@H](Cc2ccc(Br)cc2)NC(=O)[C@H](CCN)NC1=O)[C@@H](C)O |  |
| > 64 | 32 (≈ 28.6 µM) | 16 (≈ 14.3 µM) | 0.5 (≈ 0.447 µM) | 32 (≈ 28.6 µM) | 0.5 (≈ 0.447 µM) | 0.25 (≈ 0.224 µM) | 0.25 (≈ 0.224 µM) | CC(C)C[C@@H]1NC(=O)[C@@H](Cc2ccccc2)NC(=O)[C@H](CCN)NC(=O)[C@@H](NC(=O)[C@H](CN)NC(=O)[C@@H](NC(=O)[C@@H]2CNCCN2CC(C)C)[C@@H](C)O)CCNC(=O)[C@H]([C@@H](C)O)NC(=O)[C@H](CCN)NC(=O)[C@H](CCN)NC1=O | 16.6 |
| 64 (≈ 55.9 µM) | 8 (≈ 6.99 µM) | 4 (≈ 3.5 µM) | 0.06 (≈ 0.0524 µM) | 32 (≈ 28 µM) | 0.25 (≈ 0.218 µM) | 0.125 (≈ 0.109 µM) |  | CC(C)C[C@@H]1NC(=O)[C@@H](CC2CCCCC2)NC(=O)[C@H](CCN)NC(=O)[C@@H](NC(=O)[C@H](CCN)NC(=O)[C@@H](NC(=O)C[C@H](CN)Cc2ccccc2)[C@@H](C)O)CCNC(=O)[C@H]([C@@H](C)O)NC(=O)[C@H](CCN)NC(=O)[C@H](CCN)NC1=O | 2.4 |
| 16 (≈ 12.5 µM) | 2 (≈ 1.56 µM) | 0.5 (≈ 0.391 µM) | 1 (≈ 0.781 µM) | 8 (≈ 6.25 µM) | 1 (≈ 0.781 µM) | 1 (≈ 0.781 µM) | 0.5 (≈ 0.391 µM) | CC[C@H](C)CCCCC(=O)N[C@@H](CCN)C(=O)N[C@H](C(=O)N[C@@H](CCN)C(=O)N[C@H]1CCNC(=O)[C@H]([C@@H](C)O)NC(=O)[C@H](CCN)NC(=O)[C@H](CCN)NC(=O)[C@H](CC(C)C)NC(=O)[C@@H](Cc2ccc(-c3ccccc3)cc2)NC(=O)[C@H](CCN)NC1=O)[C@@H](C)O | 0.14 |
| 64 (≈ 56.6 µM) | 4 (≈ 3.54 µM) | 4 (≈ 3.54 µM) | 0.125 (≈ 0.111 µM) | 16 (≈ 14.2 µM) | 0.25 (≈ 0.221 µM) | 0.25 (≈ 0.221 µM) | 0.06 (≈ 0.0531 µM) | CC(C)C[C@@H]1NC(=O)[C@@H](CC2CCCCC2)NC(=O)[C@H](CCN)NC(=O)[C@@H](NC(=O)[C@H](CN)NC(=O)[C@@H](NC(=O)C[C@H](CN)Cc2ccccc2)[C@@H](C)O)CCNC(=O)[C@H]([C@@H](C)O)NC(=O)[C@H](CCN)NC(=O)[C@H](CCN)NC1=O | 5.2 |
| 32 (≈ 26.5 µM) | 4 (≈ 3.31 µM) | 1 (≈ 0.827 µM) | 0.5 (≈ 0.413 µM) | 8 (≈ 6.61 µM) | 1 (≈ 0.827 µM) | 0.5 (≈ 0.413 µM) | 0.5 (≈ 0.413 µM) | CC[C@H](C)CCCCC(=O)N[C@@H](CCN)C(=O)N[C@H](C(=O)N[C@@H](CCN)C(=O)N[C@H]1CCNC(=O)[C@H]([C@@H](C)O)NC(=O)[C@H](CCN)NC(=O)[C@H](CCN)NC(=O)[C@H](CC(C)C)NC(=O)[C@@H](CC2CCCCC2)NC(=O)[C@H](CCN)NC1=O)[C@@H](C)O |  |
| 0.5 (≈ 0.419 µM) | 1 (≈ 0.839 µM) | 0.5 (≈ 0.419 µM) | 0.25 (≈ 0.21 µM) | 2 (≈ 1.68 µM) | 0.5 (≈ 0.419 µM) | 0.25 (≈ 0.21 µM) | 0.25 (≈ 0.21 µM) | CC(C)C[C@@H]1CNC[C@@H](C(=O)N[C@H](C(=O)N[C@@H](CN)C(=O)N[C@H]2CCNC(=O)[C@H]([C@@H](C)O)NC(=O)[C@H](CCN)NC(=O)[C@H](CCN)NC(=O)[C@H](CC(C)C)NC(=O)[C@@H](Cc3ccc(-c4ccccc4)cc3)NC(=O)[C@H](CCN)NC2=O)[C@@H](C)O)C1 | 1.2 |
| 4 (≈ 3.35 µM) | 4 (≈ 3.35 µM) | 0.5 (≈ 0.419 µM) | 0.125 (≈ 0.105 µM) | 8 (≈ 6.7 µM) | 0.5 (≈ 0.419 µM) | 0.125 (≈ 0.105 µM) | 0.25 (≈ 0.209 µM) | CC(C)C[C@@H]1NC(=O)[C@@H](Cc2ccc(-c3ccccc3)cc2)NC(=O)[C@H](CCN)NC(=O)[C@@H](NC(=O)[C@H](CN)NC(=O)[C@@H](NC(=O)[C@@H]2CNCCN2CC(C)C)[C@@H](C)O)CCNC(=O)[C@H]([C@@H](C)O)NC(=O)[C@H](CCN)NC(=O)[C@H](CCN)NC1=O | 2.4 |
| > 64 | 8 (≈ 7.17 µM) | 4 (≈ 3.58 µM) | 0.25 (≈ 0.224 µM) | 16 (≈ 14.3 µM) | 0.06 (≈ 0.0537 µM) | 0.06 (≈ 0.0537 µM) | 0.125 (≈ 0.112 µM) | CC(C)C[C@@H]1NC(=O)[C@@H](Cc2ccccc2)NC(=O)[C@H](CCN)NC(=O)[C@@H](NC(=O)[C@H](CN)NC(=O)[C@@H](NC(=O)C[C@H](CN)C2CCCCC2)[C@@H](C)O)CCNC(=O)[C@H]([C@@H](C)O)NC(=O)[C@H](CCN)NC(=O)[C@H](CCN)NC1=O | 6.9 |
| 32 (≈ 28.5 µM) | 2 (≈ 1.78 µM) | 2 (≈ 1.78 µM) | 0.125 (≈ 0.111 µM) | 8 (≈ 7.13 µM) | 0.5 (≈ 0.445 µM) | 0.5 (≈ 0.445 µM) |  | CC(C)C[C@@H]1NC(=O)[C@@H](CC2CCCCC2)NC(=O)[C@H](CCN)NC(=O)[C@@H](NC(=O)[C@H](CN)NC(=O)[C@@H](NC(=O)C[C@H](CN)C2CCCCC2)[C@@H](C)O)CCNC(=O)[C@H]([C@@H](C)O)NC(=O)[C@H](CCN)NC(=O)[C@H](CCN)NC1=O |  |
|  | 32 (≈ 25 µM) |  | 2 (≈ 1.56 µM) | 32 (≈ 25 µM) | 1 (≈ 0.781 µM) | 1 (≈ 0.781 µM) | 1 (≈ 0.781 µM) | CC[C@H](C)CCCCC(=O)N[C@@H](CCN)C(=O)N[C@H](C(=O)N[C@@H](CCN)C(=O)N[C@H]1CCNC(=O)[C@H]([C@@H](C)O)NC(=O)[C@H](CCN)NC(=O)[C@H](CCN)NC(=O)[C@H](CC(C)C)NC(=O)[C@@H](Cc2ccc(-c3ccncc3)cc2)NC(=O)[C@H](CCN)NC1=O)[C@@H](C)O (X1-[Dab]T[Dab][Dab][Dab][X2]L[Dab][Dab]T; lactam 4-C) | 0.7 |
| > 64 | 8 (≈ 7.12 µM) |  | 0.125 (≈ 0.111 µM) | 32 (≈ 28.5 µM) | 0.125 (≈ 0.111 µM) | 0.25 (≈ 0.222 µM) | 0.125 (≈ 0.111 µM) | CC(C)C[C@@H]1NC(=O)[C@@H](Cc2ccccc2)NC(=O)[C@H](CCN)NC(=O)[C@@H](NC(=O)[C@H](CN)NC(=O)[C@@H](NC(=O)C[C@H](CN)Cc2ccccc2)[C@@H](C)O)CCNC(=O)[C@H]([C@@H](C)O)NC(=O)[C@H](CCN)NC(=O)[C@H](CCN)NC1=O ({GABA(3R-Bn)}-T[Dap][Dab][Dab][dF]L[Dab][Dab]T; lactam 3-C) | 12 |

| SMILES | MIC [1] [mg/L] | MIC [2] [mg/L] | MIC [3] [mg/L] | MIC [4] [mg/L] | MIC [5] [mg/L] | MIC [6] [mg/L] | MIC [7] [mg/L] | MIC [8] [mg/L] | selectivity ratio at 24 h [9] |
| --- | --- | --- | --- | --- | --- | --- | --- | --- | --- |
| CC[C@H](C)CCCCC(=O)N[C@@H](CCN)C(=O)N[C@H](C(=O)N[C@@H](CCN)C(=O)N[C@H]1CCNC(=O)[C@H]([C@@H](C)O)NC(=O)[C@H](CCN)NC(=O)[C@H](CCN)NC(=O)[C@H](CC(C)C)NC(=O)[C@@H](Cc2ccccc2)NC(=O)[C@H](CCN)NC1=O)[C@@H](C)O (X1-[Dab]T[Dab][Dab][Dab][dF]L[Dab][Dab]T; lactam 4-C) | 32 (≈ 26.6 µM) | 8 (≈ 6.65 µM) | 4 (≈ 3.32 µM) | 0.25 (≈ 0.208 µM) | 16 (≈ 13.3 µM) | 0.5 (≈ 0.415 µM) | 0.25 (≈ 0.208 µM) | 0.125 (≈ 0.104 µM) | 1 |
